Calls of active or inactive are those of the source. The calls are words filed in the database; no cut-off is given here.

Our source for the Activity, inhibition and IC50 values is ChEMBL document CHEMBL5038571, “Design and Synthesis of EZH2-Based PROTACs to Degrade the PRC2 Complex for Targeting the Noncatalytic Activity of EZH2” (J Med Chem, 2021).

In experiment [1] the test system is NCI-H1299. The experiment in a line: Downregulation of CHEK1 mRNA expression in human NCI-H1299 cells at 10 uM incubated for 48 hrs by qRT-PCR analysis. It is filed as functional, cell-based. The essentials:
(§1)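 Cells treated 48 h. Total RNA extracted with Trizol, reverse-transcribed, and SYBR RT-qPCR run: 95 °C 30 s, then 40 cycles of 95 °C 6 s and 60 °C 20 s. mRNA normalized to the DMSO-treated group. Mean SD of three independent experiments, t-test versus DMSO.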
On the technique in general: Real-time PCR tracks product formation cycle by cycle.

The subject of experiment [2] is MDA-MB-468. The experiment can be described thus: Downregulation of […] mRNA expression in human MDA-MB-468 cells at 10 uM incubated for 48 hrs by qRT-PCR analysis. The class given is functional, cell-based. A digest of the protocol:
as §1

Experiment [3] addresses T1, Protein cereblon/Histone-lysine N-methyltransferase EZH2 (Homo sapiens) (UniProt Q15910+Q96SW2). The experiment in a line: PROTAC activity at CRBN E3 ligase/EZH2 in PRC2 complex in human WSUDLCL2 cells assessed as increase in SUZ12 ubiquitination at 1 uM measured after 48 hrs by co-immunoprecipitation assay. It is filed as cell-based. The essentials: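 WSU-DLCL-2 cells treated with 1 μM compound for 48 h and lysed in RIPA buffer. Lysates incubated with antibodies overnight at 4 °C, then 3 h with Protein G agarose beads at 4 °C. Proteins eluted in IP buffer and ubiquitination of the target probed by immunoblot.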

The target of experiment [4] is T1, Protein cereblon/Histone-lysine N-methyltransferase EZH2 (Homo sapiens). The experiment in a line: PROTAC activity at CRBN E3 ligase/EZH2 in PRC2 complex in human DU-145 cells assessed as induction of EZH2 degradation by measuring reduction in EZH2 protein level at 1 uM incubated for 48 hrs by Western blot analysis. It is filed as cell-based. The essentials:
(§2)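 Cancer cell lines exposed to 1 μM compound for 48 h. Lysates immunoblotted (SDS-PAGE, nitrocellulose, 5% milk block, primary antibody overnight at 4 °C) for EZH2, SUZ12, EED, RbAp48 and H3K27me3. Bands quantified by densitometry and normalized to GAPDH.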

For experiment [5], the system named is NCI-H1299. The experiment can be described thus: Antiproliferative activity against EZH2-knockdown human NCI-H1299 cells assessed as inhibition of cell growth at 10 uM treated for 9 days by optical microscopic analysis. It is filed as functional, cell-based. Particulars: time 9.0 day. The essentials:
(§3)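 Cells seeded at 5 × 10³ per well, grown 24 h, then exposed to compound at 10 μM for 9 days with medium refreshed. Cells were photographed and counted on days 1, 3, 5, 7 and 9. For lines 1-2, EZH2-targeting or control shRNA was induced in the cells. Mean SD of three independent experiments; t-test against control.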

Experiment [6] relates to A549. The experiment in a line: Upregulation of CDKN2A mRNA expression in human A549 cells at 5 uM incubated for 48 hrs by qRT-PCR analysis. It is filed as functional, cell-based. The essentials:
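A549 cells treated 48 h. Trizol RNA extraction, reverse transcription, SYBR qPCR (95 °C 30 s; 40 cycles of 95 °C 6 s, 60 °C 20 s). mRNA normalized to DMSO-treated cells; mean ± SD of three independent experiments.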

In experiment [7] the target is T1, Protein cereblon/Histone-lysine N-methyltransferase EZH2 (Homo sapiens). The experiment can be described thus: PROTAC activity at CRBN E3 ligase/EZH2 in PRC2 complex in human A2780 cells assessed as induction of RbAp48 degradation by measuring reduction in RbAp48 protein level at 1 uM incubated for 48 hrs by Western blot analysis. The class given is cell-based. A digest of the protocol:
as §2
In general terms: Immunoblotting shows a protein as a band on a membrane.

For experiment [8] the target is unchanged. The experiment can be described thus: PROTAC activity at CRBN E3 ligase/EZH2 in PRC2 complex in human WSUDLCL2 cells assessed as induction of EZH2 degradation incubated for 48 hrs by Western blot analysis. It is filed as cell-based. Particulars: dose 1-10 µM. The essentials:
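WSU-DLCL-2 cells treated 48 h (1 μM for the single-concentration screen), lysed; SDS-PAGE, nitrocellulose transfer, 5% milk block, primary antibody 4 °C overnight, chemiluminescence. Bands quantified by densitometry, normalized to GAPDH, expressed relative to DMSO-treated cells; mean ± SD of three independent experiments, t-test.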

Experiment [9] has as its system WSUDLCL2. The experiment in a line: Inhibition of PRC2 in human WSUDLCL2 cells assessed as suppression H3K27 trimethylation incubated for 48 hrs by Western blot analysis. It is filed as cell-based. The essentials: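 Lysates run on SDS-PAGE and transferred to nitrocellulose. Membranes blocked with 5% skim milk for 2 h, primary antibody applied overnight at 4 °C, then secondary antibody and chemiluminescent detection of histone H3 methylation marks.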

In experiment [10] the test system is A549. The experiment can be described thus: Antiproliferative activity against human A549 cells harboring SWI/SNF mutant assessed as inhibition of cell growth at 10 uM treated for 9 days by optical microscopic analysis. The class given is functional, cell-based. Particulars: time 9.0 day. The essentials: as §3
The target of experiment [11] is T1, Protein cereblon/Histone-lysine N-methyltransferase EZH2 (Homo sapiens). The experiment can be described thus: PROTAC activity at CRBN E3 ligase/EZH2 in PRC2 complex in human WSUDLCL2 cells assessed as downregulation of RbAp48 expression at 1 uM pretreated with MG-132 for 4 hrs followed by compound addition and measured after 48 hrs by Western blot analysis. The class given is cell-based. A digest of the protocol: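 WSU-DLCL-2 cells pretreated 4 h with the named inhibitor, then compound added and incubated a further 48 h. EZH2, SUZ12, EED and RbAp48 measured by western blot (nitrocellulose transfer, skim-milk block, primary antibody overnight at 4 °C, chemiluminescent detection).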

Experiment [12] deals with WSUDLCL2. The experiment can be described thus: Upregulation of CDKN2A mRNA expression in human WSUDLCL2 cells at 1 uM incubated for 48 hrs by qRT-PCR analysis. It is filed as functional, cell-based. A digest of the protocol: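 WSU-DLCL-2 or Pfeiffer cells treated 48 h. Trizol RNA extraction, reverse transcription, SYBR qPCR (95 °C 30 s; 40 cycles of 95 °C 6 s, 60 °C 20 s). mRNA normalized to DMSO-treated cells; mean ± SD of three independent experiments, t-test.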

The test system of experiment [13] is NCI-H1299. The experiment can be described thus: Downregulation of ARL6IP mRNA expression in human NCI-H1299 cells at 10 uM incubated for 48 hrs by qRT-PCR analysis. The class given is functional, cell-based. The essentials: as §1
Experiment [14] addresses T1, Protein cereblon/Histone-lysine N-methyltransferase EZH2 (Homo sapiens). The experiment in a line: PROTAC activity at CRBN E3 ligase/EZH2 in PRC2 complex in human SU-DHL-6 cells assessed as induction of RbAp48 degradation by measuring reduction in RbAp48 protein level at 1 uM incubated for 48 hrs by Western blot analysis. It is filed as cell-based. The essentials: (§4)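 Cells cultured in DMEM or RPMI 1640 with 10% FBS and 1% penicillin-streptomycin, 37 °C, 5% CO2; exposed to 1 μM compound for 48 h. Lysates run on SDS-PAGE and transferred to nitrocellulose. Blocked 2 h in 5% skim milk, primary antibody overnight at 4 °C, then secondary antibody. Chemiluminescent detection of PRC2 subunits and H3K27me3.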

In experiment [15] the target is Histone-lysine N-methyltransferase EZH2 (Homo sapiens, UniProt Q15910). The class given is cell-based, Sf9.
Sequence of Histone-lysine N-methyltransferase EZH2 (Q15910 whole entry): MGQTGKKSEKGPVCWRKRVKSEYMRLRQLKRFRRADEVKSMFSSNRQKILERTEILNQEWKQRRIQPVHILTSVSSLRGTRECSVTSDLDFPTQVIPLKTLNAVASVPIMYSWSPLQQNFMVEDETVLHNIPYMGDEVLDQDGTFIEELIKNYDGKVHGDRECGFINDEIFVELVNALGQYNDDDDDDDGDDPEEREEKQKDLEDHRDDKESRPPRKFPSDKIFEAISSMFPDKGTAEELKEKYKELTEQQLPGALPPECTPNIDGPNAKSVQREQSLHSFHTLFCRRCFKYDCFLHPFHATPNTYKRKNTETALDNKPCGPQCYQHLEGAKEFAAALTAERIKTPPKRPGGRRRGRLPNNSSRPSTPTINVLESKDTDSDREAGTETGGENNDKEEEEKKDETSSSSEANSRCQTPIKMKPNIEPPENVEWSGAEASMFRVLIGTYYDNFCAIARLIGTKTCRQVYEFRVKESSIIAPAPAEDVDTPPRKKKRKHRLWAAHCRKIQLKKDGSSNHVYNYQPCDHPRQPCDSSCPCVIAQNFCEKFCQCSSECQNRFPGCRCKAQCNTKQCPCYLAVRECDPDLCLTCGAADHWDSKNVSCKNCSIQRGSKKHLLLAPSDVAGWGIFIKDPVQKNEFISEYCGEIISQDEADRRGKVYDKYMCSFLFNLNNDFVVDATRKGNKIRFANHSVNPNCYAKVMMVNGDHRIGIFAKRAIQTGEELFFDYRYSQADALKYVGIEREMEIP
Experiment [16] concerns the target T1, Protein cereblon/Histone-lysine N-methyltransferase EZH2 (Homo sapiens). The experiment can be described thus: PROTAC activity at CRBN E3 ligase/EZH2 in PRC2 complex in human WSUDLCL2 cells assessed as induction of EED degradation at 1 uM incubated for 48 hrs by Western blot analysis relative to control. The class given is cell-based. A digest of the protocol:
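WSU-DLCL-2 cells exposed to 1 μM compound for 48 h, with DMSO-treated cells as control. Bands quantified by densitometry and normalized to GAPDH. Mean SD from three independent experiments, t-test versus DMSO.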

Experiment [17] concerns A549. The experiment in a line: Downregulation of CEP76 mRNA expression in human A549 cells at 10 uM incubated for 48 hrs by qRT-PCR analysis. The class given is functional, cell-based. The essentials: as §1
The target of experiment [18] is T1, Protein cereblon/Histone-lysine N-methyltransferase EZH2 (Homo sapiens). The experiment in a line: PROTAC activity at CRBN E3 ligase/EZH2 in PRC2 complex in human SK-OV-3 cells assessed as induction of SUZ12 degradation by measuring reduction in SUZ12 protein level at 1 uM incubated for 48 hrs by Western blot analysis. It is filed as cell-based. A digest of the protocol:
as §4

T1 sequence (Q15910 whole entry, looked up): as the sequence (Q15910 whole entry) above
T1 sequence (Q96SW2 whole entry, looked up): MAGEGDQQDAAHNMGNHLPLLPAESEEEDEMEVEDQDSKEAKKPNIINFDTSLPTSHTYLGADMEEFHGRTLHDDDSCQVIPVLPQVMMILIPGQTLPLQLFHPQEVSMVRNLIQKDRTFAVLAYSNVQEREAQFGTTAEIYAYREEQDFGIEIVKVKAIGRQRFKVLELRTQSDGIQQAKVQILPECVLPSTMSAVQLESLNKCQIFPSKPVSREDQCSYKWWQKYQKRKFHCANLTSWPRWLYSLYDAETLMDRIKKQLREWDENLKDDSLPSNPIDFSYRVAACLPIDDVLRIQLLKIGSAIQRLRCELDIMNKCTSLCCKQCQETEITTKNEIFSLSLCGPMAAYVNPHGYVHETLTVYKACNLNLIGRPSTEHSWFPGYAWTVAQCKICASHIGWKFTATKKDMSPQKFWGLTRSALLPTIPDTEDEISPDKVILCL

Usually IC50 stands for the concentration at which inhibition is half-maximal. Regarding `CCN(c1cc(-c2ccc(CN3CCN(CCCCCCCOc4cccc5c4C(=O)N(C4CCC(=O)NC4=O)C5=O)CC3)cc2)cc(C(=O)NCc2c(C)cc(C)[nH]c2=O)c1C)C1CCOCC1` (stereo not drawn), the result in experiment [1], in [2], in [3], in experiment [4], in experiment [5] and in [6] was Active. Also, the result in experiment [7], in experiment [10], in experiment [13], in experiment [14], in experiment [17] and in [18] was Active. For the same molecule, the Activity entry in experiment [8] was “Dose-Dependent Effect”; in experiment [16], 75%. For the same molecule, the inhibition result in [9] is “Dose-Dependent Effect”. Further, the outcome in experiment [11] and in experiment [12] was inactive. Further, the IC50 in experiment [15] was found to be 2.7 nM.
